Measurements published in ChEMBL document CHEMBL1125320, “Imidazole-5-acrylic acids: potent nonpeptide angiotensin II receptor antagonists designed using a novel peptide pharmacophore model” (J Med Chem, 1992).

Columns and labels:
[1] = biological target: Angiotensin II receptor (Oryctolagus cuniculus); test: Inhibition of angiotensin II induced vasoconstriction of rabbit aorta
Rattus norvegicus [2] = test: Compound was evaluated in vivo, for the dose that produced 50% inhibition of the pressor response to AII in conscious normotensive rats after iv administration; assay type: functional; conditions: read-out: ID50 (the source's name)
Summary of the method: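 Conscious normotensive rats with indwelling femoral arterial and venous catheters were tested 2-3 days after surgery while in a restrainer, with continuous arterial pressure recording. The MAP rise to iv angiotensin II 250 ng/kg was measured at time points before and after iv compound at 0.3-300 mg/kg.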

Angiotensin II receptor = biological target: T1, Angiotensin II receptor (Rattus norvegicus, UniProt P29089+P25095+P35351); test: Inhibition of [125I]angiotensin II specific binding to rat mesenteric arteries; assay type: protein assay
T1 sequence (P29089 whole entry): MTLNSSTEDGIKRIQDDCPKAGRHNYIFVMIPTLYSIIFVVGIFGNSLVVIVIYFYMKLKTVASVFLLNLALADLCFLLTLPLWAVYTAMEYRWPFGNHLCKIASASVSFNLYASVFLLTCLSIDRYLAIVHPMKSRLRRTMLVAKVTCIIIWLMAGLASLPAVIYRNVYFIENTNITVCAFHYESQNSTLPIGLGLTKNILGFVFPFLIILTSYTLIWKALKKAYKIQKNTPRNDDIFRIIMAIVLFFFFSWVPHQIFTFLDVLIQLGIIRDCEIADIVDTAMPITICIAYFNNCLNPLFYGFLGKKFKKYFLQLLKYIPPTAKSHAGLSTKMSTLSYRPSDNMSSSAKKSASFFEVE
T1 sequence (P25095 whole entry): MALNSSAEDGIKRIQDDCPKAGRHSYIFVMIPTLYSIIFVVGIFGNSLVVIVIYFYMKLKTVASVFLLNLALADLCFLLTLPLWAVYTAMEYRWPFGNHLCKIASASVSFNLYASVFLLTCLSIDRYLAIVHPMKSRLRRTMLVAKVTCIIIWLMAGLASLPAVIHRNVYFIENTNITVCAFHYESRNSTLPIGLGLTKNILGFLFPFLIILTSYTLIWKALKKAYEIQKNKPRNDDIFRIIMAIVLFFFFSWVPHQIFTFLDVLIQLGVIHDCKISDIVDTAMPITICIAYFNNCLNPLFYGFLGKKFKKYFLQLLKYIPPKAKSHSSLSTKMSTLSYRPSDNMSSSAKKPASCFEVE
T1 sequence (P35351 whole entry): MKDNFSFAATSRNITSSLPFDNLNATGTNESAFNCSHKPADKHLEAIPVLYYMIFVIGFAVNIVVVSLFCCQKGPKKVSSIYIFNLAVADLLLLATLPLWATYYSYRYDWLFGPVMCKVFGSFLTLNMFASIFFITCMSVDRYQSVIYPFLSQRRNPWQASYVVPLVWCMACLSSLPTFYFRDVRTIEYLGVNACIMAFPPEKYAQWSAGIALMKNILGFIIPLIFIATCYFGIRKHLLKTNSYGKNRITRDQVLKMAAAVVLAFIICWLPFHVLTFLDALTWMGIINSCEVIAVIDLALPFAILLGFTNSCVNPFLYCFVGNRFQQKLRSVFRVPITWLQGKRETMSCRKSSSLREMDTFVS

[3] = biological target: T2, Type-1 angiotensin II receptor (Oryctolagus cuniculus) (UniProt P34976); test: (§1) Compound was evaluated for the inhibition of AII-induced vasoconstriction of the rabbit aorta
T2 sequence (whole entry): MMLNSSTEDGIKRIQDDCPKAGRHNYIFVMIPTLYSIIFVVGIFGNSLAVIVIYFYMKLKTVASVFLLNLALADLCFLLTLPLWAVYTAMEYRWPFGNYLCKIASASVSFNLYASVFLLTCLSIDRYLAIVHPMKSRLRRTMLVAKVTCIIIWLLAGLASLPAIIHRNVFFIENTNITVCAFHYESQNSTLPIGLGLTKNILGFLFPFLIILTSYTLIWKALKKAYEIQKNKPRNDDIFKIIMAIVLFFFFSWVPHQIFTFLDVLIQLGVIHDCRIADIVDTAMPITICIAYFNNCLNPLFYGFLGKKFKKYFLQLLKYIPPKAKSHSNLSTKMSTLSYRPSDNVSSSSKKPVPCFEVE
Summary of the method: (§2)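 Isolated rabbit aorta ring segments mounted on metal supports attached to force displacement transducers. Cumulative angiotensin II concentration-response curves were run without antagonist or after a 30-min antagonist incubation.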

[4] = biological target: T3, Type-1 angiotensin II receptor B (Rattus norvegicus, UniProt P29089); test: Inhibition of [125I]angiotensin II receptor specific binding to rat mesenteric arteries
T3 sequence (P29089 whole entry): T1 sequence (P29089 whole entry)

[5] = biological target: T2, Type-1 angiotensin II receptor (Oryctolagus cuniculus); test: as §1; assay type: functional, tissue-based
Summary of the method: as §2

Rattus norvegicus [6] = test: Compound was evaluated in vivo, for the dose that produced 50% inhibition of the pressor response to AII in conscious normotensive rats after intraduodenal administration; assay type: functional; conditions: read-out: ID50 (the source's name)
[7] = biological target: T3, Type-1 angiotensin II receptor B; test: Compound was evaluated for the inhibition of [125I]AII specific binding to rat mesenteric arteries
Summary of the method: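 Particulate fraction from rat mesenteric arteries incubated in Tris buffer with 80 pM [125I]angiotensin II, with or without antagonist, for 1 h at 25 °C. The incubation was stopped by rapid filtration, and filter-bound radioligand was counted on a γ counter. Inhibition of specific binding; n = 3-5.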

[8] = biological target: T2, Type-1 angiotensin II receptor (Oryctolagus cuniculus); test: as §1; assay type: tissue-based
Summary of the method: as §2

[9] = biological target: T2, Type-1 angiotensin II receptor (Oryctolagus cuniculus); test: (§3) Compound was evaluated for the inhibition of Angiotensin II receptor induced vasoconstriction of the rabbit aorta; assay type: tissue-based
Summary of the method: as §2

[10] = biological target: T2, Type-1 angiotensin II receptor (Oryctolagus cuniculus); test: as §3; assay type: functional, tissue-based
Summary of the method: as §2

[11] = biological target: Angiotensin II receptor (Oryctolagus cuniculus); test: Compound was evaluated for the inhibition of Angiotensin II receptor, induced vasoconstriction of the rabbit aorta

SMILES	Kb [1] [µM]	IC50 (Angiotensin II receptor) [µM]	other results
CCCCc1ncc(/C=C(\Cc2ccncc2)C(=O)O)n1Cc1ccccc1Cl	0.17	0.15	ED50 (Rattus norvegicus [2]): 5.9 mg/kg
CCCCc1ncc(/C=C(/Cc2ccco2)C(=O)O)n1Cc1ccccc1Cl	14.4	> 100	–
CCCCc1ncc(/C=C(\Cc2ccoc2)C(=O)O)n1Cc1ccccc1Cl	0.03	0.36	–
CCCCc1ncc(/C=C(\Cc2ccccc2)C(=O)O)n1Cc1ccccc1Cl	–	–	Kb [3]: 0.064 µM; IC50 [4]: 2.6 µM; ED50 (Rattus norvegicus [2]): 14 mg/kg
CCCCc1ncc(/C=C/C(=O)O)n1Cc1ccccc1Cl	14	124	–
CCCCc1ncc(/C=C(\Cc2cccc(OC)c2)C(=O)O)n1Cc1ccccc1Cl	0.27	0.81	ED50 (Rattus norvegicus [2]): 10 mg/kg
CCCCc1ncc(-c2cccc(C(=O)O)c2)n1Cc1ccccc1Cl	4.8	33.9	–
CCCCc1ncc(/C=C(\Cc2ccc(OC)cc2)C(=O)O)n1Cc1ccccc1Cl	0.12	0.81	ED50 (Rattus norvegicus [2]): 9 mg/kg
CCCCc1ncc(/C=C(\Cc2ccc(O)c(O)c2)C(=O)O)n1Cc1ccccc1Cl	–	0.058	Kb [5]: 0.14 µM; ED50 (Rattus norvegicus [6]): 20 mg/kg
CCCCc1ncc(-c2ccccc2C(=O)O)n1Cc1ccccc1Cl	17.2	> 100	–
CCCCc1ncc(/C=C(\Cc2ccc(C)s2)C(=O)O)n1Cc1ccccc1Cl	0.13	–	IC50 [4]: 0.7 µM; ED50 (Rattus norvegicus [2]): 7.6 mg/kg
CCCCc1ncc(/C=C\C(=O)O)n1Cc1ccccc1Cl	0.81	8.9	ED50 (Rattus norvegicus [2]): 15 mg/kg
CCCCc1ncc(/C=C(\Cc2cccc(Oc3ccccc3)c2)C(=O)O)n1Cc1ccccc1Cl	–	–	IC50 [7]: 10 µM; Kb [8]: 18.1 µM
CCCCc1ncc(/C=C(\Cc2cccs2)C(=O)O)n1Cc1ccccc1Cl	–	–	ED50 (Rattus norvegicus [2]): 3.6 mg/kg
CCCCc1ncc(/C=C(\Cc2ccc(N(C)C)cc2)C(=O)O)n1Cc1ccccc1Cl	0.59	14.6	–
CCCCc1ncc(/C=C(\Cc2ccccc2C)C(=O)O)n1Cc1ccccc1Cl	1.14	–	IC50 [4]: 5 µM
CCCCc1ncc(/C=C(\Cc2ccc3c(c2)OCO3)C(=O)O)n1Cc1ccccc1Cl	0.13	0.47	ED50 (Rattus norvegicus [2]): 9.4 mg/kg
CCCCc1ncc(/C=C(\CCc2ccccc2)C(=O)O)n1Cc1ccccc1Cl	0.42	2.9	–
CCCCc1ncc(/C=C(\Cc2ccc(OC)s2)C(=O)O)n1Cc1ccccc1Cl	0.03	–	IC50 [4]: 0.09 µM
CCCCc1ncc(/C=C(\Cc2sccc2C)C(=O)O)n1Cc1ccccc1Cl	0.28	–	IC50 [4]: 0.73 µM
CCCCc1ncc(/C=C(\Cc2ccccn2)C(=O)O)n1Cc1ccccc1Cl	2.9	0.82	–
CCCCc1ncc(/C(C)=C/C(=O)O)n1Cc1ccccc1Cl	0.66	3.6	–
CCCCc1ncc(/C=C(/C(=O)O)C(C)c2ccccc2)n1Cc1ccccc1Cl (stereo not drawn)	0.24	4.6	–
CCCCc1ncc(CCCCC(=O)O)n1Cc1ccccc1Cl	11	17	–

SMILES	Kb [1] [µM]	IC50 (Angiotensin II receptor) [µM]	other results
CCCCc1nc(Cl)c(CC(=O)O)n1Cc1ccccc1Cl	–	–	ED50 (Rattus norvegicus [2]): 30 mg/kg; Kb [9]: 2.7 µM
CCCCc1ncc(/C=C(\Cc2cccnc2)C(=O)O)n1Cc1ccccc1Cl	0.18	0.3	ED50 (Rattus norvegicus [2]): 9.8 mg/kg
CCCCc1ncc(/C=C(\Cc2cc(OC)c(OC)c(OC)c2)C(=O)O)n1Cc1ccccc1Cl	1.7	1.9	–
CCCCc1ncc(CC(=O)O)n1Cc1ccccc1Cl	–	–	ED50 (Rattus norvegicus [2]): 22.5 mg/kg
CCCCc1ncc(CCCC(=O)O)n1Cc1ccccc1Cl	15	> 10	–
CCCCc1ncc(/C=C(/Cc2ccccc2)C(=O)O)n1Cc1ccccc1Cl	–	–	Kb [5]: 8.7 µM
CCCCc1ncc(CCC(=O)O)n1Cc1ccccc1Cl	2.8	16.5	–
CCCCc1ncc(/C=C(\Cc2ccc(N)cc2)C(=O)O)n1Cc1ccccc1Cl	0.32	–	IC50 [4]: 3 µM
CCCCc1ncc(/C=C(\Cc2ccc(Cl)c(Cl)c2)C(=O)O)n1Cc1ccccc1Cl	13.7	–	IC50 [4]: 25.6 µM
CCCCc1ncc(/C=C(\Cc2ccc(O)cc2)C(=O)O)n1Cc1ccccc1Cl	0.47	0.12	–
CCCCc1ncc(CCCCCC(=O)O)n1Cc1ccccc1Cl	7	19	–
CCCCc1ncc(/C=C(\Cc2cc(OC)cs2)C(=O)O)n1Cc1ccccc1Cl	0.03	–	IC50 [4]: 0.3 µM
CCCCc1ncc(/C=C(/C(=O)O)C(c2ccccc2)c2cccs2)n1Cc1ccccc1Cl (stereo not drawn)	2.3	–	IC50 [4]: 2.4 µM
CCCCc1ncc(/C=C(\Cc2ccsc2)C(=O)O)n1Cc1ccccc1Cl	–	–	IC50 [4]: 0.33 µM; ED50 (Rattus norvegicus [2]): 6.4 mg/kg
CCCCc1ncc(/C=C(/C(=O)O)c2ccccc2)n1Cc1ccccc1Cl	0.6	20.1	–
CCCCc1ncc(/C=C(\Cc2ccc3ccccc3c2)C(=O)O)n1Cc1ccccc1Cl	14.6	21.9	–
CCCCc1ncc(/C=C(\Cc2ccc([N+](=O)[O-])cc2)C(=O)O)n1Cc1ccccc1Cl	0.31	–	IC50 [4]: 0.4 µM
CCCCc1ncc(/C=C(\Cc2c[nH]cn2)C(=O)O)n1Cc1ccccc1Cl	0.31	0.25	ED50 (Rattus norvegicus [2]): 11 mg/kg
CCCCc1ncc(/C=C(\Cc2ccco2)C(=O)O)n1Cc1ccccc1Cl	0.05	1.2	–
CCCCc1ncc(/C=C(\C)C(=O)O)n1Cc1ccccc1Cl	0.97	22.3	–
CCCCc1ncc(/C=C(/C(=O)O)C(Cc2ccccc2)c2cccs2)n1Cc1ccccc1Cl (stereo not drawn)	0.61	5.2	–
CCCCc1ncc(/C=C(\CCc2cccs2)C(=O)O)n1Cc1ccccc1Cl	–	0.86	Kb [10]: 0.14 µM
CCCCc1ncc(/C=C(/C(=O)O)C(CCCC)c2cccs2)n1Cc1ccccc1Cl (stereo not drawn)	–	18.7	Kb [5]: 3.1 µM
CCCCc1ncc(/C=C(\Cc2ccc(OC)c(OC)c2)C(=O)O)n1Cc1ccccc1Cl	–	6.8	Kb [11]: 0.62 µM
